Experimental data published in the EternaBench riboswitch data.

Test system: MS2 coat protein
Assay: apparent Kd, MS2 coat protein; higher = weaker binding; RNA-MaP array; FMN 200 µM where present
Procedure, shortened: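 Designs were transcribed by stalled E. coli RNA polymerase on Illumina sequencing-chip clusters. They were titrated with SNAP-549-labelled MS2 coat protein from 0.7 or 1.5 nM, doubling to 3 µM, without and then with constant ligand. Buffer: 100 mM Tris-HCl pH 7.5, 80 mM KCl, 4 mM MgCl2, BSA, DTT, yeast tRNA, Tween-20. Green signal was normalised to red-channel RNA signal and control-cluster median Fmax. Apparent Kd is the median of filtered per-cluster binding-curve fits.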

[1] = ligand present: flavin mononucleotide, designed as: OFF switch for flavin mononucleotide
[2] = designed as: ON switch for flavin mononucleotide, no ligand
[3] = ligand present: flavin mononucleotide, designed as: ON switch for flavin mononucleotide
[4] = designed as: OFF switch for flavin mononucleotide, no ligand

Row | Sequence | apparent Kd [1] [µM] | apparent Kd [2] [µM] | apparent Kd [3] [µM] | apparent Kd [4] [µM]
1 | GUGACGGAUGUAGGAUAUGCUGACCAAUGGUCAGCAGAAGGACAUGAGGAUCACCCAUGUCAUCCUUAUAAUAAAUACCGUCAC | 0.0183 | – | – | –
2 | AAAAAAAAGGGUGAGGAUAUCGAAAAAAAAACAUGAGGAUCACCCAUGUGAAAAAAAAAAAAAUGCGAGAAGGCACUAAAAAAAAA | – | 0.151 | 0.0456 | –
3 | GCUUGAGCAGGAUAUACAUGAGGAUCACCCAUGUUGAGCUUGAGGAUCUUCGAGUUCGGUAGAAGGGUUCGAGU | 0.0595 | – | – | 0.0221
4 | ACAUGGAAGCAGGAUAUGCUUGUAUAAUUGUUUGCAGAAGGGCUAACAUGAGGAUCACCCAUGUAAGAGGUCUA | 0.0258 | – | – | 0.0162
5 | AGUUACAUACUCAACAUGAGGAUCACCCAUGUACUCUCUUGUAAGGAUAUACAUUCGUAUUGAAAGUAGAAGGUACUAAUUAUG | – | 0.0891 | 0.0773 | –
6 | AGCGAACAGGCUAACAUGAGGAUCACCCAUGUGGACUCAUGGUAGGAUAUCGGGAAGGAGGAAACCGAGAAGGGCCGGUGAGCA | – | 0.0698 | 0.0809 | –
7 | UUAUUAUGUGUAGGAUAUGCAUAUUAUUAUUAUGCAGAAGGACAUGAGGAUCACCCAUGUAUAUUAUUAUUAUAUAUUAUAUGU | 0.0442 | – | – | 0.0211
8 | UUACUGUAAUAGAAGGGUAUUUGGGUAGUACAUGAGGAUCACCCAUGUUUUAUAGGAUAUGUUUAUAGUUUUUAAUCAAGUUUA | 0.0623 | – | – | 0.0851
9 | GGCGGUCGGGAGGAUAUUCGGGCUGUUUGGCUUGGAGAAGGCUCGACAUGAGGAUCACCCAUGUAAGUGUUCUU | 0.406 | – | – | 0.376
10 | GCGCCUCAGAACAUGAGGAUCACCCAUGUGCUGCGGGCGCCGUAGGAUAUGAUGGUACGCUACCAUCAGAAGGAUGAUGGUACC | – | – | 0.00502 | –
11 | ACCAUUUACUAAUUAUCUAUACAUGAGGAUCACCCAUGUUAAGAGGAUAUCAUCGUUCGCCGCGAUGAGAAGGCUUAGCAUUCG | 0.154 | – | – | 0.0488
12 | GACUAGUAAGGAUAUCAAGUUCUCCACAUGAGGAUCACCCAUGUCGAUAACCUCUGACAAUGAGAAGGUGCUGACU | 0.0319 | – | – | 0.0352
13 | UGCAUGUAAGGAUAUGCAUCCGCCGACGUCCCGGCGGCACAGCAGAAGGUACAUGAGGAUCACCCAUGUGUCCC | 0.155 | – | – | 0.0288
14 | GGUCGUCACAUUUACAUGAGGAUCACCCAUGUCGAAAGACAUGAGGAUAUGCUACCUAAUUGGUAGCAGAAGGCAUGGACGACC | – | 0.455 | 0.234 | –
15 | GGGCUGUCAGGAUAUUUUGGGCCCGGGUAAACCCGGGCCCGGGAGAAGGGACAUGAGGAUCACCCAUGUGGCCC | 0.0373 | – | – | 0.0347
16 | GCCUUAUCCGUCAGGAUAUACAGCCGUUAGUUGUUGUAGAAGGGACAUGAGGAUCACCCAUGUACGUACCAUUG | 0.0307 | – | – | 0.0187
17 | ACGCUUUGGGAGAAGGUACUUUAAAAUUUUUCCACAUGAGGAUCACCCAUGUAAGGAUAUCCCAUCGUUAAAUAUUCUACAGCA | 0.00726 | – | – | 0.00898
18 | GUUACACAUGAGGAUCACCCAUGUAAGGAUAUGCUGCGGUCGCGAAAACGUGACUGCAGCAGAAGGUACACAUG | 0.121 | – | – | 0.119
19 | ACACAUGAGGAUCACCCAUGUACUCGACACAUUCAUUGGGCACAGGAUAUACGGUGAAGUCUUUCGUAGAAGGGUGCUAGUGUG | – | 0.084 | 0.0184 | –

Row | Sequence | apparent Kd [1] [µM] | apparent Kd [2] [µM] | apparent Kd [3] [µM] | apparent Kd [4] [µM]
20 | CUUAUGUGAGGAUAUGUACAGAAAAAAAAGGGUGUAACUGUACAGAAGGCACAUGAGGAUCACCCAUGUGCAUU | 0.0504 | – | – | 0.0608
21 | CUGUCGAUAUCAGGAUAUCGUUUACAUACAUGAGGAUCACCCAUGUAGAUGAUCAGCCUAAUAUACGAGAAGGGAUAUCGAUAG | – | 0.00926 | 0.00859 | –
22 | UAAUAAUAGCAAGGAUAUAGUUAUUAUAAUAUACUAGAAGGUGCACAUGAGGAUCACCCAUGUUUUAUAAUUUGUAAUUUAAAU | 0.0224 | – | – | 0.029
23 | UAAGUCUAAUGAGGAUAUCGUUAUCAAAGAUAAUGAGAAGGCAUACAAUCAUGAGGACAUGAGGAUCACCCAUGUUGUGACCAU | – | 0.0409 | 0.0176 | –
24 | AGCGGUGCAGGAUAUGGCCGAUCCCACAUGAGGAUCACCCAUGUAAAUAAAAUAAGAUCUCCAGAAGGGCAUCGCA | 0.0156 | – | – | 0.0304
25 | GGACGUCAGAUUAACAUGAGGAUCACCCAUGUCUUUUGACAUGAGGAUAUGGAAGGUAAUUCCUUCCAGAAGGCAUGGACGUCC | – | 1.02 | 0.114 | –
26 | GCCCGGGCAGGAUAUGCCCGGGCGCACAUGAGGAUCACCCAUGUGGCCCUGUGCCGUCCGGCAGAAGGGCCCGGGC | 0.0874 | – | – | 0.0901
27 | AGUUUUGUACAUGAGGAUCACCCAUGUUAAUAUGUGGUAGUCAGAAGGCAUUGUUAGUGUUUAUAUGAGGAUAUGAUUAGGCAG | – | 0.0466 | 0.0246 | –
28 | UAUUUUAACUAAGGAUAUCUGUAUUUUGUUGAAACAUGAGGAUCACCCAUGUUCAUGAAAUUAUAGGAGAAGGUAGAUGAAUAA | – | 0.00665 | 0.00495 | –
29 | GACUGCUGAGGAUAUACAUGAGGAUCACCCAUGUGCUUCAGCUACGAGAGUAGCAUUGGUAGAAGGUAGUAGUC | 0.0221 | – | – | 0.0121
30 | CCAGGCUUCGAGAAGGACAUGAGGAUCACCCAUGUGCGUGUAAAACAGCCGUGAGGCUGCAUCAUGUAGGAUAUCGGAGUCUGC | 0.0889 | – | – | 0.293
31 | UUGGACGUCGUAGGAUGUGUAGGAUAUUCCUACAUGAGGAUCACCCAUGUUGACAUGGAAGAAGGACAGAAGGACGAUGUCCAU | – | 0.386 | 0.0129 | –
32 | AAUAAUAAUGUCAGGAUAUCUAGAGCUUCGGCUCUAGAGAAGGGACAUGAGGAUCACCCAUGUCACUCAAUAAU | 0.0272 | – | – | 0.0162
33 | AUGAGCAACACAGGAUAUCUACGUGACAGAGCGAGAGAAGGGUGGGCCCAUGACUUACAUGAGGAUCACCCAUGUAGCUCCAAA | – | 0.0399 | 0.0972 | –
34 | GCUGCGCGAGGAUAUGCGGUUCGCGCUGUGGCCCGUGGCGCACAUGAGGAUCACCCAUGUAGAAGGCGUGCGGG | 0.0131 | – | – | 0.0123
35 | GCAUGAUACUAGGAUAUCAGCAUACUUCAAUGUUGAGAAGGAGUAACAUGAGGAUCACCCAUGUAUCCAACAUG | 0.166 | – | – | 0.0594
36 | UGGGAACGAGGAUAUCGAUGGUGGAACAUGAGGAUCACCCAUGUAUGAGAUAGUGUAGGGCGAGAAGGCGUUAAGU | 0.0665 | – | – | 0.0948
37 | AGUCAUACAGGAUAUACAUGAGGAUCACCCAUGUAAAUCCUAAAAAGAAAAACCUCUUGUAGAAGGGUAUGACA | 0.0163 | – | – | 0.0143
38 | AAAAAACAUGAGGAUCACCCAUGUAAAAAAAUCACAGGAUAUAAGGUCGCGAAAGCGACCUUAGAAGGGUGAUCCU | – | 0.0201 | 0.0201 | –

Row | Sequence | apparent Kd [1] [µM] | apparent Kd [2] [µM] | apparent Kd [3] [µM] | apparent Kd [4] [µM]
39 | UAAAUUUUGUAAGGAUAUACACGAGAUUCAAGUGUAGAAGGUACUUACAUGAGGAUCACCCAUGUAUACAUGGAUACUAGAUAU | – | 0.209 | 0.103 | –
40 | CCGUAGAGAGGAUAUACAUGAGGAUCACCCAUGUGACAUCGAACGAUGUCGCCUAGUCGUAGAAGGUUCAAACG | 0.0248 | – | – | 0.0254
41 | GAAAACGCAGAGGAUAUUUCAGAUCAAAGCUGCAAAGAAGGCUGCACAUGAGGAUCACCCAUGUGGUCUUUAAA | 0.202 | – | – | 0.0193
42 | AUAGCAACAUGAGGAUCACCCAUGUAGGAUAUCGCUAUUGUAAUCAUGAAACAUGAUUACAAUAGCGAGAAGGACAUAUGCUAG | 0.0123 | – | – | 0.0115
43 | CUCUUGUGAGGAUAUCAGUAGUAAAAAAAUAAAAUUACUACUGAGAAGGCACAUGAGGAUCACCCAUGUCUUUC | 0.158 | – | – | 0.211
44 | AGUUCACAUGAGGAUCACCCAUGUCAGGAUAUCGACUGAACAGCUUCGGCUGUUCAGUCGAGAAGGGACAAUUA | 0.104 | – | – | 0.0466
45 | GGAAUACAUGAGGAUCACCCAUGUAAGGAUAUGCUGAAUAACACGGAAUAAUCGUGCAGCAGAAGGUACAAAGG | 0.111 | – | – | 0.145
46 | GCUGGGUCAGGAUAUACAGGGUCGAAAGAUCUGUGAUACCUACAUGAGGAUCACCCAUGUAGAAGGGACUGGGC | 0.0381 | – | – | 0.0157
47 | UGGUACUAGGCAGGAUAUGGGAAGAUACAUGAGGAUCACCCAUGUUUAAGAAUGCCGAGAGGCAACUAGAAGGCCCUAGUACCU | – | 0.719 | 0.62 | –
48 | GUCCAGUUAGGAUAUCAAUGCCACAACAUGAGGAUCACCCAUGUUUGGGUCCCUCACCAAUGAGAAGGAACGGGAC | 0.0991 | – | – | 0.0347
49 | CUUUCGUUAGCAGGAUAUGGACAGGCCUGUCCGUCUUGAGUCAGUAACAUGAGGAUCACCCAUGUCCAGAAGGGCUCGAAGGGA | 0.0324 | – | – | 0.0177
50 | UCCUUAGCGGUCAGGAUAUACACCCGUUACUCCUUGUAGAAGGGACAUGAGGAUCACCCAUGUACAGUACAUCU | 0.021 | – | – | 0.0229
51 | GACACCGUGUAGAAGGACCAGUGCGCUACUAUGGUAGGAUAUACAUGAGGAUCACCCAUGUGACGGCUUUCGGUGGGAGCAGUG | 0.0198 | – | – | 0.0109
52 | UUGAUGUCAUCAGGAUAUAGUAUUUAAGACAUAUCUUCUUUCAAACAUGAGGAUCACCCAUGUCGCUAGAAGGGAUUAUUGAUU | 0.013 | – | – | 0.0168
53 | GGAUAGGACAGAGGAUAUACGUGCUAGAGAUACUAGCAAAAUUUCCUCACAUGAGGAUCACCCAUGUAGAAGGCUGUACUAUCG | 0.202 | – | – | 0.0152
54 | CUUAUGUGAGGAUAUCAGUAGUAAAAAAAUAAAAUUACUACUGAGAAGGCACAUGAGGAUCACCCAUGUGCCUC | 0.0134 | – | – | 0.0144
55 | AACCGCGACCGGCCUGGCACGUCGAGAAGGGUACGUGACCUGCUUUACAUGAGGAUCACCCAUGUACAGGAUAUCGAAUAGCCG | 0.0084 | – | – | 0.00597
56 | GGAUCCAUCACAGGAUAUGCUGGACUUUGUCCAGCAGAAGGGUGAACAUGAGGAUCACCCAUGUAAAAGGAUCCUAUAUUUAAU | – | 0.124 | 0.0249 | –
